Source: PubChem BioAssay
S1P4 antag – S1P4 receptor antagonists, primary screen, cell-based; S1P4-expressing cells, antagonist mode, reporter read-out; inhibition, % at 4.98 µM; hit rate 0.26% among 220,000; Sphingosine 1-phosphate receptor 4 (Homo sapiens), O95977; AID 1510, 2009; in the data active = inhibition above about 29%;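 also: 0% = wells stimulated with agonist and 100% = vehicle wells without agonist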
Target sequence (O95977 whole entry, looked up): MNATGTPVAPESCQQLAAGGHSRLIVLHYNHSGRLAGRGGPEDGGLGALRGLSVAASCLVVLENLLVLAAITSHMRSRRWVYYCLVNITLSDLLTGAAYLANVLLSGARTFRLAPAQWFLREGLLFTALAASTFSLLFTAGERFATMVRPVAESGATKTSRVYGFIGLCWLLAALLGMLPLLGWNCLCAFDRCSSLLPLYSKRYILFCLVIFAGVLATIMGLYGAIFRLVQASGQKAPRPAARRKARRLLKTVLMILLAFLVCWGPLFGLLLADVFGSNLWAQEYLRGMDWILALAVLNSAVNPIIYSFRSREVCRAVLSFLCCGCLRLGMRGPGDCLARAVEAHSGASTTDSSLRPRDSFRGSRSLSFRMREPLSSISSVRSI
HMGR II inh – inhibitors of E. faecalis class II HMGR, primary screen, biochemical, Enterococcus faecalis. HMG-CoA reductase (Enterococcus faecalis, mvaE). purified E. faecalis HMGR, NADPH absorbance 340 nm kinetic. inhibition, % at 10 µM. hit rate 0.41% among 190,000. AID 1066, 2008;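 active = inhibition above a set limit, the median over all tested compounds plus 3 SD, cut at about 9.5% in these data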;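 also: enzyme runs in reverse so mevalonate oxidation gives rising NADPH absorbance; 0% = complete reaction with DMSO and 100% = background rate lacking mevalonate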
Rad51 HR inh – human RAD51 strand exchange inhibitors, primary screen, biochemical, fluorescence. DNA repair protein RAD51 homolog 1 (Homo sapiens), Q06609. hRad51 DNA strand exchange, fluorescence dequenching. inhibition, % at 10 µM. hit rate 0.085% among 200,000. AID 1385, 2008;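 active = inhibition above 40% at the single screening dose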;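 also: 0% = DMSO control wells and 100% = blanks with heterologous ssDNA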
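Test system: preformed human Rad51 ssDNA filaments; also added: Donor/quencher-labelled 47-bp dsDNA substrate; doses: 10 µM final, single point; times: 37 °C 15-min filament assembly, 30-min compound preincubation, 15-min exchange; detection: FRET fluorescence dequenching, excitation 485 nm, emission 520 nm; read-out basis: Fluorescence-based percent inhibition, control- and blank-normalised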
S1P3 antag – S1P3 receptor antagonists, primary screen, cell-based | inhibition, % at 4.98 µM | hit rate 0.27% among 170,000 | Sphingosine 1-phosphate receptor 3 (Homo sapiens), Q99500 | CHO S1P3 NFAT-BLA reporter, FRET fluorescence, antagonist mode;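 active = inhibition above the plate cutoff, the mean inhibition of test wells on that plate plus 3 SD, cut at about 28% in these data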;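 also: cells challenged with S1P at its EC80 of 0.8 µM; blue over green emission ratio from cleaved BLA substrate after 4 h stimulation; 0% = S1P-stimulated wells and 100% = unstimulated DMSO-only wells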
Biofilm kill mix – clotrimazole potentiators killing C. albicans biofilm, primary screen, 4-compound mixtures; C. albicans biofilm persisters + clotrimazole, fluorescence viability; primary screen in compound mixtures of four per well; inhibition, % at 7.6 µM; hit rate 0.02% among 120,000;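 active = inhibition above 30.3% in the primary screen of four-compound pools, then above 30% when the compound was retested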;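 also: compounds exposed to preformed 24 h biofilms for 48 h; 0% = untreated biofilm control and 100% = clotrimazole plus chlorhexidine kill blank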
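Assay system: C. albicans biofilms / Medium: RPMI/MOPS medium, pH 7.0 / Schedule: biofilm formation 24 h, compound exposure 48 h, 37 °C / Measured by: Alamar Blue fluorescence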
S1P4 agonist – S1P4 receptor agonists, primary screen, cell-based | activation, % at 4.98 µM | hit rate 0.35% among 220,000 | S1P4-expressing cell line, agonist reporter assay; in the data active = activation above about 11%;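 also: 0% = DMSO vehicle and 100% = reference agonist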
Active calls of the source: *; . = no result shown. Only some compounds are listed: those with a hit (about 1.2% of all), similar ones and a draw of the others.

SMILES	S1P4 antag	HMGR II inh	Rad51 HR inh	S1P3 antag	Biofilm kill mix	S1P4 agonist
OCCN1CCN(c2ncnc3ccc(Br)cc23)CC1	-38	2	0	102*	.	1
Cc1nn(C)cc1CNC(=O)/C=C/c1cnn(C)c1	-2	-2	11	-1	3	1
CC1(C)CC(N=c2cc(-c3ccccc3)oc3ccc(Cl)cc23)CC(C)(C)N1	-5	-2	53*	-9	16	3
CCOC(=O)/C(=N\Nc1ccccc1Cl)N1CC(C)OC(C)C1 (stereo not drawn)	8	.	16	-4	8	-1
C#CC(=O)N(c1cccc(OC)c1)C(C(=O)NC1CCCC1)c1cccs1 (stereo not drawn)	30*	.	-8	.	.	1
Cc1ccsc1C(=O)C1CCCN(Cc2cc(F)ccc2-n2cccn2)C1 (stereo not drawn)	-1	18*	-5	-2	11	0
O=C(C1c2ccccc2C(=O)N2CCc3ccccc3C12)N1CCN(Cc2ccccc2)CC1 (stereo not drawn)	-9	49*	1	.	.	1
O=c1oc2ccccc2c(NCc2ccccc2F)c1[N+](=O)[O-]	-6	0	.	-6	14	2
Cc1c(NC(=O)CC2NC(=O)NC2=O)c(=O)n(-c2ccccc2)n1C (stereo not drawn)	-12	-3	-7	-13	5	1
O=C1OCC2OC(O)C(O)C(O)C2OC(=O)c2cc(O)c(O)c(O)c2-c2c(O)c(O)c3oc(=O)c4c(c(O)c(O)c5oc(=O)c2c3c54)-c2c1cc(O)c(O)c2O (stereo not drawn)	.	.	68*	.	9	.
COc1ccc(C(=O)NCc2ccc(C(=O)NCC(OC)OC)cc2)cc1OC	-12	-4	0	-13	7	0
COc1cccc(CNC(=O)Cc2nc3nc(C)cc(C)n3n2)c1	-10	0	-4	-12	16	1
CCOc1cc(/C=C2/COc3ccccc3C2=O)ccc1OCC(=O)N(C)C	37*	1	-2	3	-8	-5
O=C(Cn1nnc(-c2ccccc2F)n1)NCc1ccco1	-4	-5	44*	6	10	-1
O=[N+]([O-])c1ccc(N2CCOCC2)cc1O	-13	.	6	-11	21	1
O=C(NN=C1CCCCCC1)c1cccnc1	-6	-2	10	-10	8	2
Clc1ccc(OCCN2CCN(c3ncnc4sccc34)CC2)cc1	-15	3	-2	64*	.	-2
ON1C(c2ccccc2)CC2(O)c3nonc3CCC12 (stereo not drawn)	1	-1	-6	3	.	0
Nc1[nH]nc2nc3ccccc3cc12	-27	10*	-1	-9	25	2
CC(=O)c1sc(NC(=O)C=C(C)C)nc1C	-4	0	0	-7	.	0
O=C(Nc1ccc(Cl)cc1)Nc1ccccc1C(=O)NCc1ccco1	-7	0	0	54*	.	1
CC1(C)CNC(=O)c2sc(NC(=O)c3ccccc3)nc2C1	-27	14*	2	0	12	3
CSc1nc(-c2ccccc2)cn1-c1ccc(NC(C)=O)cc1	-12	9.8*	1	8	12	-1
O=C(Cn1cccc1C(=O)c1ccccc1)NCc1ccco1	16	14*	-5	-7	.	2
CCOc1ccc(-c2cn(-c3ccc(OC)cc3)c(SC)n2)cc1	-8	6	5	-1	18	0
O=C(Nc1cccnc1)C(Cc1ccccc1)n1cccc1 (stereo not drawn)	2	0	-8	12	.	0
CC(=O)Oc1ccc2oc3c(c2c1)C(=O)CCC3	7	0	5	-7	.	1
Cc1nc(N(C)C)c2sc(=S)n(C)c2n1	-6	0	-1	96*	.	1
